# ChEMBL document CHEMBL1124171, “Ergolines as selective 5-HT1 agonists” (J Med Chem, 1988)
# Legend:
# [1] = (§1) Ratio of affinity towards 5-HT1 to 5-HT2 receptor
# How it was run: (§2)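 Frontal cortex from male Wistar rats (140–160 g), homogenate pellet in 0.05 M Tris with 10 μM pargyline and 4 mM Ca²⁺, 250–350 μg protein/sample. 5-HT1: 2 nM [³H]-5-HT, nonspecific with 10 μM 5-HT. […] Eleven concentrations, 0.1–10 000 nM, in duplicate. IC50 from curve fitting of specific binding.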
# Rattus norvegicus [2] = test: Minimum effective dose required to increase (MED) corticosterone in rat serum, sc; assay type: functional; conditions: read-out: MED
# How it was run: (§3)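 Male Wistar rats (~150 g). Compound in dilute HCl given sc at graded doses 1 h before decapitation. Whole-brain 5-HIAA measured by LC with electrochemical detection; serum corticosterone measured spectrofluorometrically. Minimum effective dose is the lowest dose giving a significant difference from control (P < 0.05).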
# [3] = target: T1, Serotonin 1 (5-HT1) receptor (Rattus norvegicus, UniProt P28564+P30940+P19327+P28565); test: Binding affinity towards 5-hydroxytryptamine 1 receptor using [3H]5-HT as a radioligand from rat frontal cortex homogenates; assay type: tissue-based
# [4] = target: Serotonin 2 (5-HT2) receptor (Rattus norvegicus, UniProt P30994+P08909+P14842); test: Binding affinity at 5-hydroxytryptamine 2 receptor from rat frontal cortex homogenates by [3H]-spiperone displacement.; assay type: tissue-based
# Rattus norvegicus [5] = test: Minimum effective dose required to suppressing (MED) 5HIAA concentration in rat when administered sc; assay type: functional; conditions: read-out: MED; how it was run: as §3
# [6] = target: T1, Serotonin 1 (5-HT1) receptor; test: Binding affinity towards 5-hydroxytryptamine 1 receptor in rat frontal cortex homogenates using [3H]5-HT as a radioligand; assay type: tissue-based
# How it was run: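 Frontal cortex from male Wistar rats (140–160 g), pellet in 0.05 M Tris with 10 μM pargyline and 4 mM Ca²⁺, 250–350 μg protein/sample. 2 nM [³H]-5-HT; nonspecific binding with 10 μM 5-HT; specific binding = total minus nonspecific. Eleven test concentrations, 0.1–10 000 nM, in duplicate.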
# [7] = target: T1, Serotonin 1 (5-HT1) receptor; test: Tested for its binding affinity towards 5-hydroxytryptamine 1 receptor in rat cortical membrane homogenates using radioligand ([3H]5-HT) binding assay.; assay type: cell membranes; how it was run: as §2
# Rattus norvegicus [8] = species: Rattus norvegicus; test: Effect of fluoxetine on the elevation of serum corticosterone at a dose 100 ug/mL, No pretreatment; assay type: functional, organism-based
# How it was run: (§4)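 Rats got fluoxetine HCl (10 mg/kg, ip) or no pretreatment. 16 h later, drug (0.3 mg/kg, sc, dilute HCl) or p-chloroamphetamine HCl (2.5 mg/kg, ip) was given, with decapitation 1 h after. Serum corticosterone was measured spectrofluorometrically. Results are mean ± SE, five male Wistar rats/group, P < 0.05.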
# Rattus norvegicus [9] = species: Rattus norvegicus; test: Effect of […] on the elevation of serum corticosterone at a dose 100 ug/mL No pretreatment; assay type: functional, organism-based
# How it was run: as §4, with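 “p-chlorophenylalanine (300” for “fluoxetine HCl (10”, “24” for “16”, “and rats were killed” for “with decapitation”, “rats/group.” for “rats/group, P < 0.05.”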
# Rattus norvegicus [10] = species: Rattus norvegicus; test: Effect of […] on the elevation of serum corticosterone at a dose 100 ug/mL PCPA pretreament; assay type: functional, organism-based
# How it was run: as §4, with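 “p-chlorophenylalanine (300” for “fluoxetine HCl (10”, “24” for “16”, “and rats were killed” for “with decapitation”, “rats/group.” for “rats/group, P < 0.05.”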
# Rattus norvegicus [11] = species: Rattus norvegicus; test: Effect of fluoxetine on the elevation of serum corticosterone at a dose 100 ug/mL, Fluoxetine pretreament; assay type: functional, organism-based; how it was run: as §4
# [12] = as §1; assay type: functional; how it was run: as §2
# Rattus norvegicus [13] = test: Effect on 3,4-dihydroxyphenylacetic acid concentration in rat striatum, after 10 mg/kg sc administration; assay type: functional; conditions: route subcutaneous
# How it was run: (§5)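 Male Wistar rats (~150 g) were given drug or apomorphine HCl sc and decapitated 1 h later. Striatal DOPAC and HVA were quantified by LC with electrochemical detection. Results are mean ± SE, five rats/group, P < 0.05.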
# Rattus norvegicus [14] = test: Effect on 3,4-dihydroxyphenylacetic acid concentration in rat striatum, after 1 mg/kg sc administration; assay type: functional; conditions: route subcutaneous; how it was run: as §5
# Rattus norvegicus [15] = test: Effect on homovanillic acid concentration in rat striatum, after 10 mg/kg sc administration; assay type: functional; conditions: route subcutaneous; how it was run: as §5
# Rattus norvegicus [16] = test: Effect on 3,4-dihydroxyphenylacetic acid concentration in rat striatum, after 3 mg/kg sc administration; assay type: functional; conditions: route subcutaneous; how it was run: as §5
# Rattus norvegicus [17] = test: Effect on homovanillic acid concentration in rat striatum, after 3 mg/kg sc administration; assay type: functional; conditions: route subcutaneous; how it was run: as §5
# Rattus norvegicus [18] = test: Effect on homovanillic acid concentration in rat striatum, after 1 mg/kg sc administration; assay type: functional; conditions: route subcutaneous; how it was run: as §5
SMILES,Selectivity ratio [1],IC50 [4] [nM],IC50 [7] [nM],other results
CSC[C@@H]1C=C2c3cccc4c3[C@@H](CN4)C[C@H]2N(C)C1,66,1330,,minimal effective dose (Rattus norvegicus [2]): 1 mg/kg; IC50 [3]: 20 nM; minimal effective dose (Rattus norvegicus [5]): 0.1 mg/kg
CC1=C[C@@H]2c3cccc4c3[C@@H](CN4)C[C@H]2N(C)C1,14,1850,,IC50 [6]: 130 nM
C[C@@H]1C=C2c3cccc4[nH]cc(c34)C[C@H]2N(C)C1,22,110,5,
CN1C[C@H](CO)C=C2c3cccc4[nH]cc(c34)C[C@H]21,11,160,15,
C=C1C=C2c3cccc4[nH]cc(c34)C[C@H]2N(C)C1,7,140,20,
CN1C[C@H](CC#N)C=C2c3cccc4c3[C@@H](CN4)C[C@H]21,106,2120,20,minimal effective dose (Rattus norvegicus [2]): 0.1 mg/kg; minimal effective dose (Rattus norvegicus [5]): 0.1 mg/kg
CC(N)Cc1ccc(Cl)cc1 (configuration not stated),,,,Serum corticosterone (Rattus norvegicus [8]): 69.4 µg/mL; Serum corticosterone (Rattus norvegicus [9]): 51.1 µg/mL; Serum corticosterone (Rattus norvegicus [10]): 14.9 µg/mL; Serum corticosterone (Rattus norvegicus [11]): 29.5 µg/mL
C[C@@H]1C=C2c3cccc4c3[C@H](C[C@H]2N(C)C1)CN4C,8,1250,160,
CC1=C[C@@H]2c3cccc4[nH]cc(c34)C[C@H]2N(C)C1 [AGROCLAVINE],2,270,140,
CN1C[C@H](CSc2ccccn2)C=C2c3cccc4c3[C@@H](CN4)C[C@H]21,28,110,3,
C[C@H]1C=C2c3cccc4[nH]cc(c34)C[C@H]2N(C)C1,1,130,80,
C[C@@H]1C[C@@H]2c3cccc4c3[C@@H](CN4)C[C@H]2N(C)C1,11,4220,,IC50 [6]: 390 nM
CN1C[C@H](CSc2ccccc2)C=C2c3cccc4c3[C@@H](CN4)C[C@H]21,26,210,8,
CN1C[C@H](CO)C[C@@H]2c3cccc4[nH]cc(c34)C[C@H]21,4,450,,IC50 [3]: 120 nM
C=C1C=C2c3cccc4c3[C@@H](CN4)C[C@H]2N(C)C1,48,3820,,IC50 [3]: 80 nM
C[C@H]1C=C2c3cccc4c3[C@@H](CN4)C[C@H]2N(C)C1,,> 1000,,Selectivity ratio [12]: > 50; minimal effective dose (Rattus norvegicus [2]): 0.003 mg/kg; IC50 [3]: 20 nM; minimal effective dose (Rattus norvegicus [5]): 0.001 mg/kg
CN1CCc2cccc3c2[C@H]1Cc1ccc(O)c(O)c1-3 [APOMORPHINE],,,,DOPAC (Rattus norvegicus [13]): 1.73; DOPAC (Rattus norvegicus [14]): 2.97; HVA (Rattus norvegicus [15]): 0.91; DOPAC (Rattus norvegicus [16]): 2.33; HVA (Rattus norvegicus [17]): 1.14; HVA (Rattus norvegicus [18]): 1.59
CCCN1C[C@H](C)C=C2c3cccc4c3[C@@H](CN4)C[C@H]21,> 5,> 1000,240,
CN1C[C@H](CO)C=C2c3cccc4c3[C@@H](CN4)C[C@H]21,102,2650,,minimal effective dose (Rattus norvegicus [2]): 0.1 mg/kg; IC50 [3]: 26 nM; minimal effective dose (Rattus norvegicus [5]): 1 mg/kg
COC(=O)[C@@H]1C=C2c3cccc4c3[C@@H](CN4)C[C@H]2N(C)C1,40,1620,40,
